# A selection: hits, their analogues and other compounds. The true share with any hit is near 2.8%.
# NPY1 pot ag: NPY-Y1 receptor potentiators or agonists, primary screen, cell-based; Neuropeptide Y receptor type 1 (Homo sapiens), P25929; activation, % at 3.6 µM; 0.37% of 220,000 active; NPY-Y1 expressing cells, potentiator/agonist activation; in the data active = activation above about 33%, passing the limit was not always enough;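 also: cells stimulated with NPY at EC10 then isoproterenol at EC100; 0% = low agonist plus stimulus and 100% = saturating agonist plus stimulus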
# Target sequence (P25929 whole entry, looked up): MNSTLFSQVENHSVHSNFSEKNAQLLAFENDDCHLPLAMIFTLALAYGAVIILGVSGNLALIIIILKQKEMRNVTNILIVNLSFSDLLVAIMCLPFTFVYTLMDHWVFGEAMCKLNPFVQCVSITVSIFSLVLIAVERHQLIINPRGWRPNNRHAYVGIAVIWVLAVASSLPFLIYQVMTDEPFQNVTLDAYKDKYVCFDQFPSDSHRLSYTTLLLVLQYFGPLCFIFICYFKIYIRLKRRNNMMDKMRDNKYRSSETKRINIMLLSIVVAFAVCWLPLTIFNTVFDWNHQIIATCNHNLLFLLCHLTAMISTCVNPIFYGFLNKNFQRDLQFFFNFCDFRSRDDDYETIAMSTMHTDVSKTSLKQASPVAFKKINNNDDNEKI
# NPY Y1 blocker: NPY-Y1 receptor antagonists, primary screen, cell-based | Neuropeptide Y receptor type 1 (Homo sapiens), P25929 | HEK293-CNG Y1 cells, membrane potential fluorescence; NPY at EC95, then isoproterenol | inhibition, % at 3.6 µM | 1% of 200,000 active | AID 1040, 2008;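 active = inhibition above the campaign mean inhibition of all tested compounds plus 3 SD, cut at about 20% in these data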;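 also: 0% = DMSO wells given NPY plus isoproterenol and 100% = isoproterenol alone without NPY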
#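 Material: HEK293 cells co-expressing NPY Y1 receptor and cyclic-nucleotide gated channel. Timing: compound incubation 1 h at room temperature, readout 45 min post-stimulation. Signal: fluorescence, membrane potential probe.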
# NPY Y2 blocker: NPY-Y2 receptor antagonists, primary screen, cell-based. Neuropeptide Y receptor type 2 (Homo sapiens), P49146. NPY-Y2 expressing cells, antagonist mode. inhibition, % at 2.7 µM. 0.99% of 140,000 active. AID 793, 2007; in the data active = inhibition above about 17%;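 also: 0% = vehicle with agonist challenge and 100% = reference antagonist with challenge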
# EP2 modulator: EP2 receptor modulators, cAMP readout, primary screen, cell-based, HTRF cAMP, PGE2 stimulation; 0.83% of 260,000 active; induction, % at 25 µM; Prostaglandin E2 receptor EP2 subtype (Homo sapiens), P43116; AID 940, 2007; EP2-expressing cells, cAMP HTRF FRET, PGE2 co-stimulation;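 active = compounds whose cAMP rise, as percent of the full-agonist control response, exceeds 60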;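 also: rat C6 glioma line stably carrying human EP2 under a CMV promoter; the protocol text gives 20 µM as final concentration; 100% = response of wells given 1 µM PGE2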
# EP2 antag: human EP2 receptor antagonists, primary screen, TR-FRET cAMP, C6 glioma cells. C6 glioma cells expressing human EP2; cells stimulated with saturating PGE2. inhibition, % at 25 µM. 0.52% of 260,000 active;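 active = percent inhibition above 40 after rounding to a whole number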;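 also: rat C6 glioma host cells with rolipram phosphodiesterase inhibitor present; the protocol text gives 20 µM as final concentration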
# NPY2 pot ag: NPY-Y2 potentiators or agonists, primary screen, cell-based; activation, % at 3.6 µM; cells expressing NPY-Y2, potentiator/agonist read-out; 0.45% of 220,000 active; in the data active = activation above about 27%;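 also: cells stimulated with NPY near EC25 plus isoproterenol at EC100; 0% = vehicle plus submaximal agonist and 100% = vehicle plus saturating agonist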
# An asterisk follows results filed as active; · = not tested or not shown; ! = not confirmed by another sample.
SMILES,NPY1 pot ag,NPY Y1 blocker,NPY Y2 blocker,EP2 modulator,EP2 antag,NPY2 pot ag
N#CC1(Nc2ccc(-c3ccc(NC4(C#N)CCCC4)cc3)cc2)CCCC1,·,·,·,-19,55*,·
CC(C)OC(=O)CSc1nc(-c2ccc(F)cc2)cc(C(F)(F)F)n1,-39,28*,25*,-20,20,-1
Cc1nn(C(C)(C)C)c(OC(=O)c2ccc3c(c2)OCO3)c1Sc1ccccc1,-33,48*,29*,24,22,-26
CC12C=CC3(O1)C(C(=O)N(C1CC1)C3C(=O)NC1CCCC1)C2C(=O)NCc1ccccc1 (centres undefined),·,·,·,5,9,·
COc1ccc2c(c1)C=C(CN1CCc3nc(N4CCCC(C)C4)[nH]c(=O)c3C1)CO2 (centres undefined),·,·,·,-7,8,·
COc1cc(NC(=O)c2cnc(N)s2)cc(C(=O)Nc2cccc(C(F)(F)F)c2)c1,·,·,·,-18,53*,·
O=C(c1ccc(Br)cc1)c1cc([N+](=O)[O-])ccc1N1CCCCC1,-6,38*,17*,48,4,-11
CCOC(=O)c1cc(OC(=O)c2ccccc2)n(-c2ccccc2)n1,-17,1,3,62*,9,-2
CC(=O)N1c2ccc(NC(=O)c3cnc(C(C)(C)C)nc3)cc2CC1C (centres undefined),·,·,·,-25,5,·
CCOC(=O)CC(=O)CSc1nc2c(C)ccc(C)c2cc1CC,·,·,·,95*,14,·
CCC(C)C(=O)Nc1nnc(Cc2ccc(OC)cc2)s1 (centres undefined),·,·,·,-2,5,·
CC(=O)CCc1oc2ccccc2c1-c1ccccc1,0,·,·,79*,5,23
CCN1CCN(c2ccc(NC(=O)c3ccc(C)cc3C)cc2)CC1,·,·,·,-53,15,·
CCC(c1nnnn1C1CCCC1)N(Cc1ccco1)Cc1cc2cccc(C)c2[nH]c1=O (centres undefined),·,·,·,64*,7,·
O=C(c1ccc(Cl)cc1)N1CCN(Cc2nc3sc4c(c3c(=O)[nH]2)CCCC4)CC1,·,·,·,-45,16,·
CCn1ccnc1CN1CCc2c([nH]c3ccccc23)C1CC(C)C (centres undefined),9,3,·,24,11,-9
CC1(C)C([N+](=O)[O-])C(c2ccc(O)cc2)NC(c2ccc(O)cc2)C1[N+](=O)[O-] (centres undefined),40*,4,1,-15,11,35*
COCCOc1cc(NC(=O)c2sccc2Oc2ccc([N+](=O)[O-])cc2F)c(Cl)cc1Cl,1,-5,-3,30,7,16
CC1(C)Cc2ccccc2-c2nc3n(c(=O)c21)CCCS3,17,1,·,64*,8,4
C(#Cc1ccccc1)C[N+]1(CC#Cc2ccccc2)CCCCC1,-15,10,·,-45,11,3
Cc1ccc(N(C(=O)Cn2nnc3ccccc32)C(C(=O)NCC2CCCO2)c2cccs2)cc1 (centres undefined),·,·,·,6,6,·
Cc1ccc(C2CC(c3ccccc3C)n3nc(N)nc3N2)cc1 (centres undefined),-8,13,2,0,10,-1
COc1ccc2c(c1)c(CC(=O)Nc1ccccc1OC)c(C)n2C(=O)c1ccc(Cl)cc1,-27,20*,18*,43,13,-13
CC(C)(C)NCC(O)COc1ccccc1C(=O)CCc1ccccc1 (centres undefined),103*,-16,10,-5,3,102*
O=C1CN2CCN(CC2)CC(=O)Nc2ccc(cc2)S(=O)(=O)c2ccc(cc2)NC(=O)CN2CCN(CC2)CC(=O)Nc2ccc(cc2)S(=O)(=O)c2ccc(cc2)N1,·,·,·,13,51*,·
SMILES,NPY1 pot ag,NPY Y1 blocker,NPY Y2 blocker,EP2 modulator,EP2 antag,NPY2 pot ag
Cc1ccc2c(c1)-c1c(ssc1=S)C(C)(C)N2,·,·,·,57,14,·
CCC(C)(C)n1nnnc1C(c1ccc(C)cc1)N1CCC(C)CC1 (centres undefined),-17,39*,20*,10,2,-9
NC(=O)C(=O)Nc1ccccn1,·,·,·,-12,10,·
CCOc1ccc2noc3c2c1C(=O)c1ccccc1-3,5,3,3,-38,17,5
O=C(c1ccccc1)N1C(=O)C(c2ccccc2)Oc2ccccc21 (centres undefined),33,·,·,81*,11,26
Cc1ccccc1OCC(O)CN (centres undefined),80*,-16,3,4,8,44*
O=C1C(Cl)=C(Nc2ccc(S(=O)(=O)Nc3ccccn3)cc2)C(=O)c2ccccc21,·,·,·,-63,107*,·
O=C1CC(c2ccc(Br)cc2)NC(c2ccc(Br)cc2)C1c1ccccc1 (centres undefined),0,0,7,26,10,11
CCCc1nc(SCC(=O)Nc2ccc(C)cc2C)c2ccccc2n1,·,·,·,-16,10,·
Cn1c(=S)[nH]c2c(c1=O)C(C)(C)Cc1ccccc1-2,-10,6,·,52,22,0
CN1CCCC(OC(=O)c2ccc(F)cc2)C1 (centres undefined),·,·,·,-1,9,·
CCn1c(=O)n(CC)c2cc(CN(C)Cc3cc(=O)[nH]c4ccccc34)ccc21,·,·,·,-61,8,·
COc1ccc(Br)cc1-c1nc(CCl)cs1,11,3,·,63*,30,12
COc1ccccc1CN(Cc1cc2cccc(C)c2[nH]c1=O)C(c1nnnn1C(C)(C)C)C(C)C (centres undefined),·,·,·,88*,12,·
C=CCN(CC(=O)Nc1c(C)cccc1CC)C(=O)SCCC,-15,20,10,48,6,-14
O=C(COc1ccc2ccccc2c1CN1CCOCC1)N1CCc2ccccc21,16,22*,28*,-14,3,26
Cc1ccc(-n2c(SCC(=O)N3CCCCC3)nnc2-c2cccnc2)cc1C,·,·,·,0,9,·
Cc1ccc2[nH]c3c(c2c1)CCC3=O,8,2,3,-15,42*,-4
N=C(N)SCCc1ccncc1,·,·,·,16,48*,·
O=S(=O)(Nc1ccc(N=Nc2ccc(O)c3ccccc23)cc1)c1ccccc1,73*,-13,-8,-85,14,62*
CCCCN1C(=O)C2ON(c3ccccc3C)C(c3ccco3)C2C1=O (centres undefined),-6,6,16,63*,12,-7
O=C(c1ccc(N2CCCCC2)cc1)N1CCC2(CC1)Nc1ccccc1-n1cccc12,·,·,·,8,6,·
CCc1cc2ccccc2nc1SCC(=O)Nc1ccccc1Cl,·,·,·,69*,12,·

# Bioassay records deposited in PubChem BioAssay by several laboratories.
